# Experimental data reported in ChEMBL document CHEMBL1134596, “Synthesis and conformational analysis of fusidic acid side chain derivatives in relation to antibacterial activity” (2001).
# How the values were obtained:
# Assay type in all cases: functional
# Aspergillus niger = assay: Minimum inhibitory concentration against Aspergillus niger ATCC 16404
# Bacillus cereus = assay: Minimum inhibitory concentration against Bacillus cereus ATCC 10876
# Procedure, shortened: (§1)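 Agar cup diffusion assay. Colonies from a fresh overnight culture were suspended in saline to 0.5 McFarland (10^8 CFU/mL). Mueller Hinton agar at 48 °C was seeded at 10^6 CFU/mL and poured, and holes were cut in it. Each hole received sample from a six-step dilution series between 0.25 and 125 µg/mL. After incubation, inhibition zone diameters were measured with an electronic caliper to estimate the MIC.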
# Candida albicans = assay: Minimum inhibitory concentration against Candida albicans ATCC 10231
# Clostridium perfringens = assay: Minimum inhibitory concentration against Clostridium perfringens KT 13
# Procedure, shortened: (§2)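 MIC by agar cup diffusion. Colonies from fresh overnight culture were suspended in saline to 0.5 McFarland (10^8 CFU/mL), and molten Mueller Hinton agar at 48 °C was seeded at 10^6 CFU/mL and poured. Wells each received 200 µL of one of six dilutions spanning 0.25–125 µg/mL. After incubation, inhibition zone diameters were measured by caliper. Strains came from ATCC or in-house clinical isolates.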
# Corynebacterium xerosis = assay: Minimum inhibitory concentration against Corynebacterium xerosis NCTC 9755; procedure, shortened: as §1
# Escherichia coli = assay: Minimum inhibitory concentration against Escherichia coli HA 44; procedure, shortened: as §1
# Micrococcus luteus = assay: Minimum inhibitory concentration against Micrococcus luteus ATCC 9341; procedure, shortened: as §1
# Cutibacterium acnes = assay: Minimum inhibitory concentration against Propionibacterium acnes NCTC 737; procedure, shortened: as §1
# Staphylococcus aureus [1] = assay: Minimum inhibitory concentration against Staphylococcus aureus ATCC 6538P; procedure, shortened: as §1
# Staphylococcus aureus [2] = assay: Minimum inhibitory concentration against meticilline resistant Staphylococcus aureus CJ 232; procedure, shortened: as §2
# Staphylococcus aureus [3] = assay: Minimum inhibitory concentration against meticilline and fus resistant Staphylococcus aureus CJ 234; procedure, shortened: as §2
# Staphylococcus aureus [4] = assay: Minimum inhibitory concentration against meticilline and rifampicin resistant Staphylococcus aureus CJ 234; procedure, shortened: as §2
# [5] = Minimum inhibitory concentration against Saccharomyces cerevisiae ZZ 7
# Streptococcus salivarius = assay: Minimum inhibitory concentration against Streptococcus salivarius EG 7 (gr.A)
# Procedure, shortened: (§3)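 Streptococcal MICs were estimated by agar cup diffusion in Mueller Hinton agar supplemented with 5% sheep blood. The agar was seeded at 48 °C with 10^6 CFU/mL from a saline suspension at 0.5 McFarland. Cut holes were filled from six dilutions spanning 0.25–125 µg/mL. After incubation, growth-inhibition zone diameters were read with an electronic caliper.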
# [6] = test system: Streptococcus thermophilus; assay: Minimum inhibitory concentration against Streptococcus thermophilus EG 5; procedure, shortened: as §3
# [7] = test system: Streptococcus equi subsp. zooepidemicus; assay: Minimum inhibitory concentration against Streptococcus zooepidermidis ED (gr.C); procedure, shortened: as §3
# Enterococcus faecium = assay: Minimum inhibitory concentration against Streptococcus faecium EI 119; procedure, shortened: as §3
# [8] = test system: Staphylococcus epidermidis; assay: Minimum inhibitory concentration against Staphylococcus epidermidis ATCC 12228; procedure, shortened: as §1
# Streptococcus pyogenes = assay: Minimum inhibitory concentration against Streptococcus pyogenes EC; procedure, shortened: as §3
# [9] = Minimum inhibitory concentration against Streptococcus. species EF 6; conditions: Bacteria; procedure, shortened: as §3
# Staphylococcus aureus [10] = assay: Minimum inhibitory concentration against Staphylococcus aureus ATCC 29213; procedure, shortened: as §1
# Staphylococcus aureus [11] = assay: Minimum inhibitory concentration against Staphylococcus aureus ATCC 2977; procedure, shortened: as §2
SMILES,MIC (Bacillus cereus),MIC (Candida albicans),MIC (Clostridium perfringens),MIC (Corynebacterium xerosis),MIC (Escherichia coli),MIC (Micrococcus luteus),MIC (Cutibacterium acnes),MIC (Staphylococcus aureus [1]),MIC (Staphylococcus aureus [2]),MIC (Staphylococcus aureus [3]),MIC (Staphylococcus aureus [4]),MIC [5],MIC (Streptococcus salivarius),MIC [6],MIC [7],MIC (Enterococcus faecium),MIC [8],MIC (Streptococcus pyogenes),MIC [9],MIC (Staphylococcus aureus [10]),other results
CC(=O)O[C@H]1C[C@@]2(C)[C@@H](CC(O)[C@H]3[C@@]4(C)CCC(O)C(C)[C@@H]4CC[C@]32C)/C1=C(\CCC=C(C)C)C(=O)O (some centres not stated),4 µg/mL,16 µg/mL,16 µg/mL,0.01 µg/mL,> 125 µg/mL,1 µg/mL,0.003 µg/mL,0.007 µg/mL,0.015 µg/mL,> 125 µg/mL,0.006 µg/mL,4 µg/mL,4 µg/mL,4 µg/mL,16 µg/mL,0.01 µg/mL,0.0007 µg/mL,4 µg/mL,4 µg/mL,0.007 µg/mL,MIC (Aspergillus niger): 16 µg/mL; MIC (Staphylococcus aureus [11]): 0.006 µg/mL
CC(=O)O[C@H]1C[C@@]2(C)C(CC(O)[C@H]3[C@@]4(C)CCC(O)C(C)C4CC[C@@]32C)[C@@H]1[C@H](CCCC(C)C)C(=O)O (some centres not stated),> 125 µg/mL,> 125 µg/mL,> 125 µg/mL,4 µg/mL,> 125 µg/mL,> 125 µg/mL,4 µg/mL,4 µg/mL,4 µg/mL,> 125 µg/mL,0.9 µg/mL,> 125 µg/mL,> 125 µg/mL,> 125 µg/mL,> 125 µg/mL,16 µg/mL,3.8 µg/mL,> 125 µg/mL,> 125 µg/mL,2 µg/mL,MIC (Aspergillus niger): 16 µg/mL; MIC (Staphylococcus aureus [11]): 4 µg/mL
CC(=O)O[C@H]1C[C@@]2(C)C(CC(O)[C@H]3[C@@]4(C)CCC(O)C(C)C4CC[C@@]32C)C1[C@@H](CCC=C(C)C)C(=O)O (some centres not stated),> 125 µg/mL,> 125 µg/mL,> 125 µg/mL,> 125 µg/mL,> 125 µg/mL,> 125 µg/mL,4 µg/mL,> 125 µg/mL,> 125 µg/mL,> 125 µg/mL,> 125 µg/mL,> 125 µg/mL,> 125 µg/mL,> 125 µg/mL,> 125 µg/mL,> 125 µg/mL,> 125 µg/mL,> 125 µg/mL,> 125 µg/mL,> 125 µg/mL,MIC (Staphylococcus aureus [11]): > 125 µg/mL
CC(=O)O[C@H]1C[C@@]2(C)C(CC(O)[C@H]3[C@@]4(C)CCC(O)C(C)C4CC[C@]32C)C1[C@H](CCC=C(C)C)C(=O)O (some centres not stated),1 µg/mL,64 µg/mL,16 µg/mL,0.03 µg/mL,> 125 µg/mL,1 µg/mL,0.03 µg/mL,0.012 µg/mL,0.03 µg/mL,> 125 µg/mL,0.03 µg/mL,4 µg/mL,4 µg/mL,16 µg/mL,16 µg/mL,0.025 µg/mL,0.01 µg/mL,16 µg/mL,4 µg/mL,0.01 µg/mL,MIC (Aspergillus niger): 64 µg/mL; MIC (Staphylococcus aureus [11]): 0.03 µg/mL
